Experimental data from ChEMBL document CHEMBL1158511, “Tricyclic dihydroquinazolinones as novel 5-HT2C selective and orally efficacious anti-obesity agents” (Bioorg Med Chem Lett, 2010).
pEC50, pKi: −log10 of the molar value.

Legend:
[1] = target: T1, 5-hydroxytryptamine receptor 2A (Homo sapiens, UniProt P28223); test: Intrinsic activity at human recombinant 5HT2A receptor expressed in HEK293E cells by FLIPR assay at 3 uM relative to control; type: cell-based
Procedure, shortened: (§1)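 FLIPR calcium mobilization in HEK293E cells expressing the human receptor. Intrinsic activity is expressed relative to activation by 3 µM serotonin, defined as 1.0. Values are means of ≥2 independent 12-point dose-response curves.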

[2] = target: T2, 5-hydroxytryptamine receptor 2C (Homo sapiens, UniProt P28335); test: Agonist activity at human recombinant 5HT2C receptor expressed in HEK293E cells by FLIPR assay; type: functional, cell-based
T2 sequence (P28335 whole entry): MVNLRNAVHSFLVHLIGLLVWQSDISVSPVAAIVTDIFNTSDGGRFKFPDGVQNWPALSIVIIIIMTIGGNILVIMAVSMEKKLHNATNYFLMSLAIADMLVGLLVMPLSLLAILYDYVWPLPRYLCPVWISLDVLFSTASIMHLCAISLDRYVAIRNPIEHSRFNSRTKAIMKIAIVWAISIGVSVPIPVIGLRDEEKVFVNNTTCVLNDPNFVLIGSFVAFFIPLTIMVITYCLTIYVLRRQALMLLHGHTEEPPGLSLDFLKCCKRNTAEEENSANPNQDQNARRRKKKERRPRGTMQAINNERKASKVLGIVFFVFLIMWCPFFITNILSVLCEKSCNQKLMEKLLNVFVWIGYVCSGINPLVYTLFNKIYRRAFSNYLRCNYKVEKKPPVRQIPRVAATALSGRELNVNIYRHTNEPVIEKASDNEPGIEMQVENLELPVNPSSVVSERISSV
Procedure, shortened: (§2)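 Calcium mobilization measured by FLIPR in HEK293E cells expressing human 5-HT2A, 5-HT2B or 5-HT2C receptor. Values are means of ≥2 independent 12-point dose-response curves (n ≥4 where SD is given). mCPP is the positive control.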

[3] = target: T1, 5-hydroxytryptamine receptor 2A; test: Agonist activity at human recombinant 5HT2A receptor expressed in HEK293E cells by FLIPR assay; type: functional, cell-based; procedure, shortened: as §2
[4] = target: T1, 5-hydroxytryptamine receptor 2A; test: Displacement of [125I]DOI from human recombinant 5HT2A receptor expressed in HEK293E cells; type: cell-based
Procedure, shortened: (§3)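 Radioligand binding with [125I]DOI at the human 5-HT2C or 5-HT2A receptor. Ki is the mean of ≥2 independent 12-point dose-response curves (n ≥4 where SD is given).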

[5] = target: T2, 5-hydroxytryptamine receptor 2C; test: Displacement of [125I]DOI from human recombinant 5HT2C receptor expressed in HEK293E cells; type: cell-based; procedure, shortened: as §3
[6] = target: T3, 5-hydroxytryptamine receptor 2B (Homo sapiens, UniProt P41595); test: Displacement of [3H]LSD from human recombinant 5HT2B receptor expressed in HEK293E cells
[7] = target: T4, 5-hydroxytryptamine receptor 2C (Homo sapiens) (UniProt P28335); test: Intrinsic activity at human recombinant 5HT2C receptor at 3 uM expressed in HEK293E cells by FLIPR assay relative to control; type: cell-based; procedure, shortened: as §1
T4 sequence (whole entry): T2 sequence (P28335 whole entry)

[8] = target: T3, 5-hydroxytryptamine receptor 2B; test: Agonist activity at human recombinant 5HT2B receptor expressed in HEK293E cells by FLIPR assay; type: functional, cell-based; procedure, shortened: as §2
[9] = target: T3, 5-hydroxytryptamine receptor 2B; test: Intrinsic activity at human recombinant 5HT2B receptor expressed in HEK293E cells by FLIPR assay at 3 uM relative to control; type: cell-based; procedure, shortened: as §1
[10] = target: 5-hydroxytryptamine receptor 2B (Rattus norvegicus) (UniProt P30994); test: Intrinsic activity at 5HT2B receptor in rat fundus at 10 uM relative to control
[11] = species on record: Rattus norvegicus; test: Antiobesity activity in Sprague-Dawley rat assessed as reduction of food intake after 20 hrs; type: functional, organism-based
[12] = system: Rattus norvegicus; test: Antiobesity activity in Sprague-Dawley rat assessed as reduction of food intake at 10 mg/kg, po after 20 hrs; type: functional; design: scale not given: the % may be the effect or the level left
[13] = AUC in Sprague-Dawley rat at 10 mg/kg, po after 8 hrs; type: ADME, organism-based; design: time < 8 hr, dose 10 mg/kg, route oral; conditions: plasma
Procedure, shortened: (§4)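 Male Sprague–Dawley rats given a single oral dose, 2 animals per value. AUC is taken over 0–8 h. Plasma and total brain levels are measured at 8 h post dose.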

[14] = Plasma concentration in Sprague-Dawley rat at 10 mg/kg, po after 8 hrs; type: ADME, organism-based; design: dose 10 mg/kg, route oral; procedure, shortened: as §4
[15] = Tmax in Sprague-Dawley rat at 10 mg/kg, po; type: ADME, organism-based; design: dose 10 mg/kg, route oral; conditions: in vivo
Procedure, shortened: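 Male Sprague–Dawley rats were dosed po only at 1 or 10 mpk. Values are means of 2 animals. AUC was collected over 4 h. Plasma and total brain levels were taken at 4 h post dose.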

[16] = system: Rattus norvegicus; test: Antiobesity activity in Sprague-Dawley rat assessed as reduction of body weight at 30 mg/kg, po after 4 days; type: functional; design: scale not given: the % may be the effect or the level left
Procedure, shortened: (§5)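 Male Sprague–Dawley rats, about 240 g (n = 8), were dosed orally once daily for 4 days with compound or vehicle (14% propylene glycol, 1% tween, 85% water, v/v/v). Body weight, food and water intake were measured daily and compared with vehicle.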

[17] = system: Rattus norvegicus; test: Antiobesity activity in Sprague-Dawley rat assessed as reduction of food intake at 30 mg/kg, po after 20 hrs; type: functional; design: scale not given: the % may be the effect or the level left
Procedure, shortened: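 Male Sprague–Dawley rats (n = 6) are dosed orally 60 min before dark-cycle onset. Vehicle is 14% propylene glycol, 1% tween, 85% water (v/v/v). Food pellet consumption over 20 h is compared with vehicle-treated animals as percent reduction. Water intake and locomotor activity are recorded at the same time.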

[18] = system: Rattus norvegicus; test: Antiobesity activity in Sprague-Dawley rat assessed as reduction of caloric intake at 30 mg/kg, po after 4 days; type: functional; design: scale not given: the % may be the effect or the level left; procedure, shortened: as §5
[19] = system: Brain; test: Drug level in Sprague-Dawley rat brain at 10 mg/kg, po after 8 hrs; type: ADME, organism-based; design: dose 10 mg/kg, route oral; conditions: in vivo; procedure, shortened: as §4

T1 sequence (P28223 whole entry): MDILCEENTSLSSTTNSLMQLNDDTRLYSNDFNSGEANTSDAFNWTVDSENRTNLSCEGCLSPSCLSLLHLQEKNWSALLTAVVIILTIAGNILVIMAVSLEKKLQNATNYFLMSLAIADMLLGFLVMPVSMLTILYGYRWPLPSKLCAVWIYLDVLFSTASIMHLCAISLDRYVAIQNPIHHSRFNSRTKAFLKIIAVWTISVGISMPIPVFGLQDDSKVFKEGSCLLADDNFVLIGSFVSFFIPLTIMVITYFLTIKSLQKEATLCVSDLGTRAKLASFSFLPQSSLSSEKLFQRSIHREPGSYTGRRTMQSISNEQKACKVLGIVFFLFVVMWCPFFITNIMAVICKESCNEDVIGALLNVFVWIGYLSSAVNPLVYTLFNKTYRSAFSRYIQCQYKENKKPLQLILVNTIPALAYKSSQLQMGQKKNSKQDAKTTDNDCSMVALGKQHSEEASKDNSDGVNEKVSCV
T3 sequence (P41595 whole entry): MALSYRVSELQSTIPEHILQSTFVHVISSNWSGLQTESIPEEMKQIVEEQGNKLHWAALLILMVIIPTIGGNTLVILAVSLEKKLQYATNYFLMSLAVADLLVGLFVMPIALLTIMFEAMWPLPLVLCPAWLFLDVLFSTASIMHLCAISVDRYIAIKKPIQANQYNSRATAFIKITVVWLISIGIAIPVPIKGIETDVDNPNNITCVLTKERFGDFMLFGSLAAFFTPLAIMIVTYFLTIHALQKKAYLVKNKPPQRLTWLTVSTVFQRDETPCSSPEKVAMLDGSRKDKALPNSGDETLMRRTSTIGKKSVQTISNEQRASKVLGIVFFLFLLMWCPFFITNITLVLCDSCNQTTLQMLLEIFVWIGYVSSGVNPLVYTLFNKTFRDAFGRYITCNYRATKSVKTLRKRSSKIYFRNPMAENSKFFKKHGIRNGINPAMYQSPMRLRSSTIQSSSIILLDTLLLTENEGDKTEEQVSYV
Sequence of 5-hydroxytryptamine receptor 2B (Rattus norvegicus) (P30994 whole entry, looked up): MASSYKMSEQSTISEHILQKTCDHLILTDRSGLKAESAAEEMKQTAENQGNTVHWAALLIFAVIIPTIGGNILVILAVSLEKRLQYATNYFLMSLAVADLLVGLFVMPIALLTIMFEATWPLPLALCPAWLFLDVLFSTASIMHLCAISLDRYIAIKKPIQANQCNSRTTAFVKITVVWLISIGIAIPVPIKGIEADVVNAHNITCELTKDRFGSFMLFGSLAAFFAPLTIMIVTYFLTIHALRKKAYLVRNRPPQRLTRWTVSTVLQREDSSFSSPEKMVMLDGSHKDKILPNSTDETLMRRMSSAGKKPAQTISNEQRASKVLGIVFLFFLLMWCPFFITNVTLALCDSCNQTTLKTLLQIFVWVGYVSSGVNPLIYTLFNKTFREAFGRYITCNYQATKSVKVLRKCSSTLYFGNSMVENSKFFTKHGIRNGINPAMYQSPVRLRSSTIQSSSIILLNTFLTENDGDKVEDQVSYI

Row | Structure (SMILES) | Intrinsic activity [1] | pEC50 [2] | pEC50 [3] | pKi [4] | pKi [5] | pKi [6] | Intrinsic activity [7] | pEC50 [8] | Intrinsic activity [9] | further results
1 | Cc1cccc2c1N1CCNCC1NC2=O (configuration not stated) | 0 | 5.38 | < 5.00 | < 5.00 | 5.21 | 5.62 | 0.4 | – | – | –
2 | Cc1cccc2c1C(=O)NC1CCNCCN21 (configuration not stated) | 1 | 8.70 | 7.15 | 6.85 | 8.54 | 8.00 | 1 | 7.21 | 0.44 | Intrinsic activity [10]: 0.2
3 | O=C1NC2CNCCN2c2c(Cl)cccc21 (configuration not stated) | – | < 5.00 | – | < 5.00 | < 5.00 | < 5.00 | 0 | – | – | –
4 | O=C1NC2CNCCN2c2cccc(Cl)c21 (configuration not stated) | 0 | 7.37 | < 5.00 | 6.48 | 6.65 | 7.74 | 0.8 | < 5.00 | 0 | –
5 | Clc1cccc(N2CCNCC2)c1 | 0.3 | – | – | – | – | – | 1 | – | 0.4 | –
6 | O=C1NC2CNCCCN2c2cccc(Cl)c21 (racemic) | – | – | – | 4.87 | 5.81 | 6.13 | – | – | – | –
7 | O=C1NC2CNCCN2c2ccccc21 (single isomer, unassigned) | – | 6.86 | – | 5.70 | 5.71 | 6.86 | 0.96 | – | – | –
8 | Cc1ccc2c(c1)C(=O)NC1CNCCN21 (single isomer, unassigned) | 0.34 | 6.88 | < 6.15 | 5.91 | 6.00 | 7.21 | 1 | < 5.00 | 0 | –
9 | Cc1ccc2c(c1)N1CCNCC1NC2=O (single isomer, unassigned) | 0.26 | 7.47 | < 6.00 | 6.22 | 6.32 | 6.55 | 1 | < 5.00 | 0 | –
10 | O=C1NC2CNCCN2c2cccc(C(F)(F)F)c21 (single isomer, unassigned) | – | 7.04 | – | 6.74 | 6.82 | 7.89 | 0.93 | < 5.00 | – | –
11 | O=C1NC2CNCCN2c2ccc(Cl)cc21 (single isomer, unassigned) | – | 6.96 | – | 6.40 | 6.12 | 7.14 | 0.97 | – | – | –
12 | O=C1NC2CCNCCN2c2cccc(Cl)c21 (single isomer, unassigned) | 0.8 | 8.74 | 6.89 | 6.77 | 8.05 | 7.64 | 1 | 7.34 | 0.5 | –
13 | O=C1NC2CCNCCN2c2ccccc21 (single isomer, unassigned) | 1 | 7.80 | 6.61 | 6.57 | 7.31 | 7.17 | 0.8 | 7.00 | 0.6 | –
14 | Cc1cccc2c1C(=O)NC1CNCCN21 (single isomer, unassigned; (+)) | 0 | – | – | – | – | – | 1 | – | 0 | Activity [11]: Dose-dependent effect
15 | Cc1ccc2c(c1)N1CCNCCC1NC2=O (stereo in doubt; (+)-3c) [listing 1 of 2 here] | – | 8.18 | 6.02 | 6.44 | 8.19 | 7.39 | – | < 5.00 | – | Activity [12]: 18%; AUC at 8 h [13]: 9.24 µM·h; concentration at 8 h [14]: 714 nM; Tmax [15]: 1.5 h; Activity [16]: 2.7%; Activity [17]: 25%; Activity [18]: 19%; Drug uptake [19]: 108 nmol/kg
16 | Cc1ccc2c(c1)N1CCNCCC1NC2=O (stereo in doubt; (+)-3c) [listing 2 of 2 here] | 0.28 | – | – | – | – | – | 1.1 | – | 0 | –
17 | Cc1cccc2c1C(=O)NC1CNCCN21 (stereo in doubt; (-)-2a) [listing 1 of 2 here] | – | 6.00 | – | 5.35 | 5.68 | 6.69 | – | – | – | –
18 | Cc1cccc2c1C(=O)NC1CNCCN21 (stereo in doubt; (-)-2a) [listing 2 of 2 here] | – | – | – | – | – | – | 0.9 | – | – | –
19 | Cc1ccc2c(c1)N1CCNCCC1NC2=O (stereo in doubt; (-)-3c) [listing 1 of 2 here] | – | 7.04 | < 5.00 | 6.34 | 7.22 | 7.29 | – | – | – | –
20 | Cc1ccc2c(c1)N1CCNCCC1NC2=O (stereo in doubt; (-)-3c) [listing 2 of 2 here] | 0.11 | – | – | – | – | – | 0.66 | – | – | –
